Active and inactive are the calls of the source.
Experiments:
[1] = molecular target: T1, Protein deacetylase HDAC6 (Homo sapiens) (UniProt Q9UBN7); experiment: Inhibition of HDAC6 binding to HSP90 in human SH-SY5Y cells transfected with pCAX FLAG APP and pRK5-EGFP-Tau P301L plasmids at 1 uM after 24 hrs by coimmunoprecipitation analysis; assay type: cell-based
T1 sequence (whole entry): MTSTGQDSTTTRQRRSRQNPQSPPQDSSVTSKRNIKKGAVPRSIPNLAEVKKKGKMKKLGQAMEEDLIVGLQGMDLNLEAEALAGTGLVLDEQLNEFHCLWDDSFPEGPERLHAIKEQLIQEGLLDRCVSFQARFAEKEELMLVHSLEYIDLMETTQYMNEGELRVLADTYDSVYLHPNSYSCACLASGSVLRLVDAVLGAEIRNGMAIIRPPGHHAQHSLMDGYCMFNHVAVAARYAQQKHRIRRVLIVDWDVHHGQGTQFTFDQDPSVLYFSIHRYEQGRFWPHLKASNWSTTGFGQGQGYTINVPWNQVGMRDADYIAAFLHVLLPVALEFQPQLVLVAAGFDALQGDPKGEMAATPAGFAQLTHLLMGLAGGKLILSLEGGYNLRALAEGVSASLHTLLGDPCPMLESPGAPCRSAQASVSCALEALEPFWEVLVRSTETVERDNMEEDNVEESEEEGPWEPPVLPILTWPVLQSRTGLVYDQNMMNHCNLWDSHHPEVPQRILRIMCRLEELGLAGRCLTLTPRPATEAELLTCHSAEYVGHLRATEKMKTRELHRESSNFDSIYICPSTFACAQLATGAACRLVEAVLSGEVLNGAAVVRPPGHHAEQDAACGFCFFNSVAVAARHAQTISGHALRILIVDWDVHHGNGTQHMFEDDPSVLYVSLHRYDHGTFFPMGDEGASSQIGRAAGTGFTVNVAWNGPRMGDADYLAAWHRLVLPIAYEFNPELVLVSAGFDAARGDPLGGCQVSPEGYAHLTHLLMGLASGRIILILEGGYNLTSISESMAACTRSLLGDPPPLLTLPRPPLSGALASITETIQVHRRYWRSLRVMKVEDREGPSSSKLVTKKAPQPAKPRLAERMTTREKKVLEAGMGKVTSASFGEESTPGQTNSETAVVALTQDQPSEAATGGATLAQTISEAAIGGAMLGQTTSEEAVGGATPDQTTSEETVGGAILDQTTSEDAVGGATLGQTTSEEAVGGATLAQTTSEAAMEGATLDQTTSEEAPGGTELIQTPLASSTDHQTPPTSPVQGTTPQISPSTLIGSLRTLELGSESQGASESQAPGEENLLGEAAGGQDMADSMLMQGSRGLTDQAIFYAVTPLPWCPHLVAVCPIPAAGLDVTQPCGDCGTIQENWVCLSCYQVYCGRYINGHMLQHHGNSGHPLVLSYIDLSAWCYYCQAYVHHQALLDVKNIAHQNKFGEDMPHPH
How it was run: (§1)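 SH-SY5Y and Neuro-2a cells cotransfected 24 h with APP695/Tau P301L plasmids, treated 24 h at 1 µM (ACY-1215 reference). 30 µg lysate immunoprecipitated overnight at 4 °C with anti-HDAC6 or anti-acetyl-lysine antibodies plus protein A/G beads, run on 8% SDS-PAGE, probed for Hsp90; Hsp70 by immunoblot. Three independent experiments.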

[2] = molecular target: T1, Protein deacetylase HDAC6 (Homo sapiens); experiment: Inhibition of HDAC6 in human SH-SY5Y cells transfected with pCAX FLAG APP and pRK5-EGFP-Tau P301L plasmids assessed as reduction in Tau P301L mutant level in cytosol at 1 uM after 24 hrs by Western blot analysis; assay type: cell-based
How it was run: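 Cotransfected SH-SY5Y cells (1 × 10^7) treated 24 h at 1 µM, lysed in sucrose/HEPES pH 7.2 buffer; 190,000 g supernatant = cytosol. Pellet treated with 5 µM nocodazole, re-spun; residual pellet extracted with sodium carbonate pH 11.5 and washed in 1% SDS to give aggregate fraction. Equal protein by SDS-PAGE immunoblot.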

[3] = system: Rattus norvegicus; experiment: Reversal of scopolamine-induced spatial memory impairment in Wistar rat assessed as reduction in escape latency in hidden platform at 25 mg/kg, po administered once daily for 1 week followed by scopolamine challenge 90 mins prior to test by Morris water maze test; assay type: functional, organism-based
How it was run: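 Male Wistar rats, 7 weeks old, dosed orally at 25 mg/kg in 1% carboxymethyl cellulose/0.5% Tween 80 once daily. Scopolamine 1 mg/kg i.p. 90 min before test trial (controls excluded). Morris water maze (hidden platform escape latency), elevated plus maze (started at open-arm end, time to closed arm), then CA1 phospho-tau Ser396/Ser404 immunohistochemistry.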

[4] = molecular target: T1, Protein deacetylase HDAC6 (Homo sapiens); experiment: Inhibition of HDAC6 in human SH-SY5Y cells transfected with pCAX FLAG APP and pRK5-EGFP-Tau P301L plasmids assessed as increase in HSP90 acetylation at 1 uM after 24 hrs by coimmunoprecipitation analysis; assay type: cell-based; how it was run: as §1
[5] = system: Mus musculus; experiment: In vivo inhibition of HDAC6 in 3xTg-AD transgenic mouse brain hippocampal CA1 region assessed as downregulation of scopolamine-mediated increase in Tau phosphorylation at Ser404 residue at 50 mg/kg, po administered daily for 3 months by Western blot analysis; assay type: functional, organism-based
How it was run: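 Female 3xTg-AD mice, fed standard diet to 6 months of age, then dosed orally at 50 or 100 mg/kg once daily for three months. Brains removed; hippocampal tissue lysates immunoblotted for acetyl-α-tubulin and phospho-tau Ser396 and Ser404. Mean ± STD; one-way ANOVA.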

COc1ccc(C(=O)c2ccc3c(ccn3Cc3ccc(C(=O)NO)cc3)c2)cc1
active: inhibition [1] | inhibition [2] | Activity [3] | inhibition [4] | inhibition [5]

— ChEMBL document CHEMBL4196108, “5-Aroylindoles Act as Selective Histone Deacetylase 6 Inhibitors Ameliorating Alzheimer's Disease Phenotypes” (J Med Chem, 2018)
